According to ChEMBL document CHEMBL1127071, “Structure-activity relationships of C-terminal endothelin hexapeptide antagonists” (J Med Chem, 1993):
Where a SMILES comes first, the peptide text is derived from it. [ ]: non-standard residue; d: D form. dDip = N[C@@H](C(=O)O)C(c1ccccc1)c1ccccc1; Orn = NCCC[C@H](N)C(=O)O

Tests used:
Endothelin receptor = target: T1, Endothelin receptor (Rattus norvegicus, UniProt P26684+P21451); assay: Binding affinity against Endothelin receptor from rat heart ventricle; assay type: protein assay
T1 sequence (P26684 whole entry): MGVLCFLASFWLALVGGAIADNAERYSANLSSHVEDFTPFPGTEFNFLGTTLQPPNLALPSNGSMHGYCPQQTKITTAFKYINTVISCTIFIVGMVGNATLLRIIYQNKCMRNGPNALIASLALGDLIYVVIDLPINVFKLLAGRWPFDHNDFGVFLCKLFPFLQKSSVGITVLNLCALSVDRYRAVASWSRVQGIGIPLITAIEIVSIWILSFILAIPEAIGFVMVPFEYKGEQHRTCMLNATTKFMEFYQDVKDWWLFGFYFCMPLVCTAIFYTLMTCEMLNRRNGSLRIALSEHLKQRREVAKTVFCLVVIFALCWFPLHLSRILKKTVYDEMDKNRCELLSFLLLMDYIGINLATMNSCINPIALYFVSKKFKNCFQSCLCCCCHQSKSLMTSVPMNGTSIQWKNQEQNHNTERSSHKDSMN
T1 sequence (P21451 whole entry): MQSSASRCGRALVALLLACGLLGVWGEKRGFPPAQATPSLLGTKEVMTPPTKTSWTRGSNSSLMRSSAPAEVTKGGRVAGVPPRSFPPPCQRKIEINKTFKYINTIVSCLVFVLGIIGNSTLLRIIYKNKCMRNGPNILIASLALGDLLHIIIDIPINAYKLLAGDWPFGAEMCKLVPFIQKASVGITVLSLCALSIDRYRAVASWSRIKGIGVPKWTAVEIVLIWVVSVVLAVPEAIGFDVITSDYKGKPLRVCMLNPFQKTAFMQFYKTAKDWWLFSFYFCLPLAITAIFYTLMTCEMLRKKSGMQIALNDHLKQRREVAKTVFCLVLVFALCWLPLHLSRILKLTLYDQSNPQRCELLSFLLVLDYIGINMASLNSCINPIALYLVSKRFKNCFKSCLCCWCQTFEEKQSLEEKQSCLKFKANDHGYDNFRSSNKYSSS

Rattus norvegicus = organism: Rattus norvegicus; assay: Inhibition of ET-1 stimulated inositol phosphate accumulation in rat fibroblast; assay type: functional, organism-based
How it was run: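 Rat skin fibroblasts prelabelled with [3H]inositol; ET-1-stimulated accumulation of total [3H]inositol phosphates in presence of Li+, measured by anion-exchange chromatography.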

[1] = target: T2, Endothelin receptor type B (Rattus norvegicus, UniProt P21451); assay: (§1) Effective concentration against Endothelin B receptor from rat cerebellum; assay type: tissue-based
T2 sequence (P21451 whole entry): T1 sequence (P21451 whole entry)
How it was run: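 Competition binding of 30 pM [125I]-ET-1 (2,000 Ci/mmol) to 5 µg membranes: rabbit renal artery vascular smooth muscle (ETA) or adult rat cerebellum (ETB). Buffer is 20 mM Tris, 2 mM EDTA, 100 µM PMSF and 100 µM bacitracin, pH 7.4, 37 °C, 2 h. Reaction stopped by GF/B filtration. Nonspecific binding measured with 100 nM ET-1. Triplicate points; IC50 from a one-site nonlinear fit.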

Oryctolagus cuniculus [2] = organism: Oryctolagus cuniculus; assay: Effective concentration against ET-1 stimulated arachidonic acid release in rabbit renal artery vascular smooth muscle cells; assay type: functional
How it was run: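 Confluent rabbit renal artery smooth muscle cells loaded 18 h at 37 °C with 0.25 µCi/mL [3H]arachidonic acid in DME/F12 with 0.5% FCS. Cells washed in Hank's/10 mM HEPES/fatty acid-free BSA buffer with three 5-min incubations. Then exposed 30 min to test compound (1 nM to 1 µM) plus 0.3 nM ET-1. Released [3H] counted by liquid scintillation; IC50 determined.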

[3] = target: T2, Endothelin receptor type B; assay: as §1; assay type: tissue-based; remark: listed apart in the source
Oryctolagus cuniculus [4] = organism: Oryctolagus cuniculus; assay: Inhibition of ET-1 stimulated arachidonic acid release in rabbit renal artery vascular smooth muscle cells; assay type: functional

Structure (SMILES) | IC50 (Endothelin receptor) [nM] | EC50 [1] [nM] | EC50 (Oryctolagus cuniculus [2]) [nM] | IC50 [3] [nM] | IC50 (Oryctolagus cuniculus [4]) [nM] | IC50 (Rattus norvegicus) [nM]
CC[C@@H](C)[C@@H](NC(=O)[C@@H](NC(=O)[C@H](CC(=O)O)NC(=O)[C@H](CC(C)C)NC(=O)[C@H](Cc1c[nH]cn1)NC(C)=O)[C@@H](C)CC)C(=O)N[C@@H](Cc1c[nH]c2ccccc12)C(=O)O | 16900 |  |  |  |  | > 100000
CC[C@H](C)[C@H](NC(=O)[C@H](Cc1ccccc1)NC(=O)[C@H](CC(C)C)NC(=O)[C@H](NC(C)=O)C(c1ccccc1)c1ccccc1)C(=O)N[C@H](C(=O)N[C@@H](Cc1c[nH]c2ccccc12)C(=O)O)[C@@H](C)CC (Ac-[dDip]LFIIW-OH) |  | 60 | 1300 |  |  | 
CC[C@H](C)[C@H](NC(=O)[C@H](CC(=O)O)NC(=O)[C@H](CC(C)C)NC(=O)[C@H](NC(C)=O)C(c1ccccc1)c1ccccc1)C(=O)N[C@H](C(=O)N[C@@H](Cc1ccc(O)cc1)C(=O)O)[C@@H](C)CC (Ac-[dDip]LDIIY-OH) |  | 6100 | 4300 |  |  | 
CC[C@H](C)[C@H](NC(=O)[C@H](CC(=O)O)NC(=O)[C@H](CCC(=O)O)NC(=O)[C@@H](Cc1ccccc1)NC(C)=O)C(=O)N[C@@H](Cc1c[nH]c2ccccc12)C(=O)O | 740 |  |  | 840 | 600 | 
CC[C@H](C)[C@H](NC(=O)[C@H](CC(=O)O)NC(=O)[C@H](CC(C)C)NC(=O)[C@@H](Cc1ccccc1)NC(C)=O)C(=O)N[C@@H](C)C(=O)N[C@@H](Cc1c[nH]c2ccccc12)C(=O)O (Ac-[dF]LDIAW-OH) | 6830 |  |  | > 10000 | > 10000 | 
CC[C@H](C)[C@H](NC(=O)[C@@H](NC(=O)[C@@H](CC(=O)O)NC(=O)[C@H](CC(C)C)NC(=O)[C@H](Cc1c[nH]cn1)NC(C)=O)[C@@H](C)CC)C(=O)N[C@@H](Cc1c[nH]c2ccccc12)C(=O)O | 37000 |  |  |  |  | > 50000
CC[C@H](C)[C@H](NC(=O)[C@H](CC(=O)O)NC(=O)[C@H](CC(C)C)NC(=O)[C@@H](Cc1ccccc1)NC(C)=O)C(=O)N[C@H](C(=O)N[C@@H](Cc1csc2ccccc12)C(=O)O)[C@@H](C)CC | 3800 |  |  | 9800 | > 10000 | 
CC[C@H](C)[C@H](NC(=O)[C@H](CC(=O)O)NC(=O)[C@H](CC(C)C)NC(=O)[C@H](N)C(c1ccccc1)c1ccccc1)C(=O)N[C@H](C(=O)N[C@@H](Cc1c[nH]c2ccccc12)C(=O)O)[C@@H](C)CC (H-[dDip]LDIIW-OH) |  | 1900 |  |  |  | 
CC[C@H](C)[C@H](NC(=O)[C@H](CC(=O)O)NC(=O)[C@H](C)NC(=O)[C@@H](Cc1ccccc1)NC(C)=O)C(=O)N[C@H](C(=O)N[C@@H](Cc1c[nH]c2ccccc12)C(=O)O)[C@@H](C)CC (Ac-[dF]ADIIW-OH) | 420 |  |  | 290 | 330 | 
CC[C@H](C)[C@H](NC(=O)[C@H](CC(=O)O)NC(=O)[C@H](CC(C)C)NC(=O)[C@H](Cc1c[nH]cn1)NC(C)=O)C(=O)N[C@H](C(=O)N[C@@H](Cc1c[nH]c2ccccc12)C(=O)O)[C@@H](C)CC | 58000 |  |  |  |  | 50000

Further lines, with some results ahead:

IC50 (Endothelin receptor) [nM] | EC50 [1] [nM] | EC50 (Oryctolagus cuniculus [2]) [nM] | IC50 [3] [nM] | IC50 (Oryctolagus cuniculus [4]) [nM] | Structure (SMILES) | IC50 (Rattus norvegicus) [nM]
 | 6000 | 2600 |  |  | CC[C@H](C)[C@H](NC(=O)[C@H](CC(=O)O)NC(=O)[C@H](CC(C)C)NC(=O)[C@H](NC(C)=O)C(c1ccccc1)c1ccccc1)C(=O)N[C@H](C(=O)N[C@@H](Cc1c[nH]c2ccccc12)C(=O)O)C(C)C (Ac-[dDip]LDIVW-OH) | 
 | 150 | 30 |  |  | CC[C@H](C)[C@H](NC(=O)[C@H](CC(=O)O)NC(=O)[C@H](CCCN)NC(=O)[C@H](NC(C)=O)C(c1ccccc1)c1ccccc1)C(=O)N[C@H](C(=O)N[C@@H](Cc1c[nH]c2ccccc12)C(=O)O)[C@@H](C)CC (Ac-[dDip][Orn]DIIW-OH) | 
 | 50 | 29 |  |  | CC[C@H](C)[C@H](NC(=O)[C@@H](NC(=O)[C@H](CC(=O)O)NC(=O)[C@H](CC(C)C)NC(=O)[C@H](NC(C)=O)C(c1ccccc1)c1ccccc1)C(C)C)C(=O)N[C@@H](Cc1c[nH]c2ccccc12)C(=O)O (Ac-[dDip]LDVIW-OH) | 
 | 52 | 130 |  |  | CC[C@H](C)[C@H](NC(=O)[C@H](CC(=O)O)NC(=O)[C@H](CCC(=O)O)NC(=O)[C@H](NC(C)=O)C(c1ccccc1)c1ccccc1)C(=O)N[C@H](C(=O)N[C@@H](Cc1c[nH]c2ccccc12)C(=O)O)[C@@H](C)CC (Ac-[dDip]EDIIW-OH) | 
